Source: PubChem BioAssay AID1483 (NMMLSC, 2009)
Some of the results follow. A number with no mark means an inactive call.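 How the source made its calls: active means fluorescence beyond the plate control mean plus 3 SD, with a fluorescence-to-maximum score over 2 (cut at about 25 in these data); inactive means the rest.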

Experiment: green-channel fluorescence of compounds in CCRF-Adr cells – cell-based, 488/530 nm, flow cytometry, artefact control for ABC transporter inhibitor project, confirmation (AID 1483)
Conditions: compound autofluorescence 488/530 nm, at 6.6 µM, hits give high values
Outline: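 Probe or stimulus: JC-1 substrate omitted | Assay system: Drug-resistant CCRF-Adr cells | Compound dosing: One dose, 6.6 µM | Measure: Compound-treated cell MFI minus DMSO-treated cell MFI | Control set: DMSO-treated cell wells as background reference | Times: Compound with cells 10 min end-over-end rotation, 25 °C, immediate read | Signal: Flow cytometric MFI, 530 ± 20 nm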

COC(=O)COc1cc(C)cc2oc(=O)c3c(c12)CCCC3
fluorescence: 2.91
